The values that follow come from ChEMBL document CHEMBL5038594, “Structural Fine-Tuning of Desmuramylpeptide NOD2 Agonists Defines Their In Vivo Adjuvant Activity” (J Med Chem, 2021).

Data set [1] in a line: Cytotoxicity against HEK-Blue hNOD2 cells assessed as reduction in metabolic activity at 20 uM incubated for 18 hrs by MTS assay. As to conditions: human, hek-blue hnod2, 18 h. The data set is classed as toxicity, cell-based. The procedure, abridged:
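HEK-Blue NOD2 cells, 40 000 per well, exposed to 20 μM compound or 0.1% DMSO for 18 h at 37 °C, 5% CO2. Metabolic activity measured by MTS (CellTiter 96 AQueous One) reagent. Duplicates, two independent biological replicates.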
(Formazan colour is commonly taken as a measure of viable cells.)

Data set [2] addresses T1, Nucleotide-binding oligomerization domain-containing protein 1 (Homo sapiens) (UniProt Q9Y239).
T1 sequence (whole entry): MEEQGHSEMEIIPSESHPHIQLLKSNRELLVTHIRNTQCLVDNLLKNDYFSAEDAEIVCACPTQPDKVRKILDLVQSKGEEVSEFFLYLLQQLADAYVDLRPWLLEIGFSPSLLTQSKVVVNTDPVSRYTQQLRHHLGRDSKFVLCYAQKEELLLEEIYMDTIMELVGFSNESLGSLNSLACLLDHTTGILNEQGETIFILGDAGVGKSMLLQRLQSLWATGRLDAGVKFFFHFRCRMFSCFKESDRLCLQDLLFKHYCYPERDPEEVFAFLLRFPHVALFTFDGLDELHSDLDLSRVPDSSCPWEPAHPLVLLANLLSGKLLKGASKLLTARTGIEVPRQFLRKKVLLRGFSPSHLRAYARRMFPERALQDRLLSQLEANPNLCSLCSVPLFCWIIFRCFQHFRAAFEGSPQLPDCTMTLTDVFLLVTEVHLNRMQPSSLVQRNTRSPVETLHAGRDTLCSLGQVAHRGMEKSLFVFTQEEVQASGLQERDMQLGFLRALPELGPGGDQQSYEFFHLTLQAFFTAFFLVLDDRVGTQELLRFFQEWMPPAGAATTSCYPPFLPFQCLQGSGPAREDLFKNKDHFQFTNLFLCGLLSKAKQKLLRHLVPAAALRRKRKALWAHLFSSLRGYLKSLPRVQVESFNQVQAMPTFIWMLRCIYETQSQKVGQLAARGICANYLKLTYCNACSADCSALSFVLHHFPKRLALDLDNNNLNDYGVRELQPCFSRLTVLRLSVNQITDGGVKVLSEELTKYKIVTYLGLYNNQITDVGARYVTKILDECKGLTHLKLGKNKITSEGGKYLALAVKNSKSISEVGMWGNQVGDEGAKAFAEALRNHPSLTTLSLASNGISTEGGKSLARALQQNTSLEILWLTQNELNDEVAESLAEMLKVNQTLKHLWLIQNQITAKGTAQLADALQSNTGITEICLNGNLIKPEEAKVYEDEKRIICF
Briefly: Agonist activity at NOD1 in HEK-Blue hNOD2 cells assessed as increase in NFkappaB transactivation-mediated SEAP activity measured after 18 hrs by spectrophotometric method. The data set is classed as cell-based. As to conditions: HEK-Blue hNOD1, in the assay text read “HEK-Blue hNOD1 cells” for “HEK-Blue hNOD2 cells”. The procedure, abridged: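 Counter-screen in HEK-Blue NOD1 cells (HEK293 stably expressing human NOD1 plus an NF-κB-inducible SEAP reporter), seeded at 2.5 × 10^5 cells/mL in HEK-Blue detection medium. Compounds at 2 μM versus 0.1% DMSO vehicle, 18 h at 37 °C, 5% CO2. SEAP read as absorbance at 630 nm. Duplicates, at least two independent experiments.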

The structures appear in SMILES notation. Activity calls are given as the source filed them. The calls are words filed in the database; no cut-off is given here.

Consider `CCOC(=O)CC[C@@H](NC(=O)[C@@H](NC(=O)CNC(=O)[C@H]1C[C@@H]1c1ccc(F)c(F)c1)C(C)C)C(=O)OCC`, for which, in data set [1], the Activity result is given as “Non-Toxic”. In addition, the outcome in data set [2] was inactive.

On to `CCNC(=O)CC[C@@H](NC(=O)[C@@H](NC(=O)CNC(=O)/C=C/c1ccc(O)c(OC)c1)C(C)C)C(=O)NCC`, for which the Activity result in data set [1] was “Non-Toxic”. In data set [2], the result was inactive.

On to `CCCCNC(=O)CC[C@@H](NC(=O)[C@@H](NC(=O)CNC(=O)/C=C/c1ccc(O)c(OC)c1)C(C)C)C(=O)OC(C)(C)C`, for which, in data set [1], the Activity entry was “Non-Toxic”. In data set [2], the result was inactive.

Regarding `CCCCNC(=O)CC[C@@H](NC(=O)[C@@H](NC(=O)CNC(=O)/C=C/c1ccc(O)c(OC)c1)C(C)C)C(=O)NCCCC`, the Activity entry in data set [1] is on record as “Non-Toxic”. Further, the outcome in data set [2] was inactive.

As to `CCOC(=O)CC[C@@H](NC(=O)[C@@H](NC(=O)CNC(=O)/C=C/c1ccc(C(C)C)cc1)C(C)C)C(=O)OCC`, the Activity result in data set [1] is on record as “Non-Toxic”. For the same compound, the result in data set [2] was inactive.

With `COc1cc(/C=C/C(=O)NCC(=O)N[C@H](C(=O)N[C@H](CCC(=O)OC(C)(C)C)C(=O)OC(C)(C)C)C(C)C)ccc1O`, in data set [1], the Activity result was “Non-Toxic”. Further, in data set [2], the outcome was inactive.

For the compound `CCOC(=O)[C@@H](CCC(=O)N[C@@H](CCCCN)C(=O)OC)NC(=O)[C@@H](NC(=O)CNC(=O)/C=C/c1ccc(O)c(OC)c1)C(C)C`, in data set [1], the Activity result is given as “Non-Toxic”. Also, the result in data set [2] was inactive.

With `CCCCCCCCCCCC(=O)Oc1ccc(/C=C/C(=O)NCC(=O)N[C@H](C(=O)N[C@H](CCC(=O)OC2CCCC2)C(=O)OC2CCCC2)C(C)C)cc1OC`, the Activity result in data set [1] is listed as “Non-Toxic”. The outcome in data set [2] was inactive.

As for `CCOC(=O)CC[C@@H](NC(=O)[C@@H](NC(=O)CNC(=O)C1CC1c1ccc(O)c(OC)c1)C(C)C)C(=O)OCC` (some centres undefined), the Activity entry in data set [1] is listed as “Non-Toxic”. The outcome in data set [2] was inactive.

As to `CCOC(=O)CC[C@@H](NC(=O)[C@@H](NC(=O)CNC(=O)/C=C/c1ccc(O)c(OC)c1)[C@@H](C)O)C(=O)OCC`, the Activity entry in data set [1] is “Non-Toxic”. In data set [2], the outcome was inactive.

For the compound `COc1cc(/C=C/C(=O)NCC(=O)N[C@H](C(=O)N[C@H](CCC(=O)N2CCCC2)C(=O)OC(C)(C)C)C(C)C)ccc1O`, in data set [1], the Activity result is “Non-Toxic”. In addition, the result in data set [2] was inactive.

On to `CCOC(=O)CC[C@@H](NC(=O)[C@H](CO)NC(=O)CNC(=O)/C=C/c1ccc(O)c(OC)c1)C(=O)OCC`, for which the Activity result in data set [1] was “Non-Toxic”. The outcome in data set [2] was inactive.

On to `CCOC(=O)CC[C@@H](NC(=O)[C@@H](NC(=O)CNC(=O)/C=C/c1ccc(OC)c(OC)c1)C(C)C)C(=O)OCC`, for which, in data set [1], the Activity result is “Non-Toxic”. The outcome in data set [2] was inactive.

For `CCCCCCCCCCCCCCCCCC(=O)Oc1ccc(/C=C/C(=O)NCC(=O)N[C@@H](CO)C(=O)N[C@H](CCC(=O)OCC)C(=O)OCC)cc1OC`, the Activity result in data set [1] is recorded as “Non-Toxic”. The result in data set [2] was inactive.

In the case of `CCOC(=O)CC[C@@H](NC(=O)[C@H](COCc1ccccc1)NC(=O)CNC(=O)/C=C/c1ccc(O)c(OC)c1)C(=O)OCC`, in data set [1], the Activity result is “Non-Toxic”. The outcome in data set [2] was inactive.

`CCCCCCCCCCCCCCCCCCOC(=O)CC[C@@H](NC(=O)[C@@H](NC(=O)CNC(=O)/C=C/c1ccc(O)c(OC)c1)C(C)C)C(=O)OCCCCCCCCCCCCCCCCCC`: the Activity entry in data set [1] is recorded as “Non-Toxic”. For the same compound, in data set [2], the result was inactive.

Turning to `COc1cc(/C=C/C(=O)NCC(=O)N[C@H](C(=O)N[C@H](CCC(=O)OC2CCCC2)C(=O)OC2CCCC2)C(C)C)ccc1OC(C)=O`, in data set [1], the Activity result is recorded as “Non-Toxic”. For the same compound, in data set [2], the result was inactive.

Regarding `CCOC(=O)CC[C@@H](NC(=O)[C@@H](NC(=O)CNC(=O)/C=C/c1ccc(O)c(O)c1)C(C)C)C(=O)OCC`, in data set [1], the Activity result is listed as “Non-Toxic”. Moreover, the outcome in data set [2] was inactive.

For `CCOC(=O)CC[C@@H](NC(=O)[C@@H](NC(=O)CNC(=O)C1CC1c1ccc(OC)c(OC)c1)C(C)C)C(=O)OCC` (some centres undefined), in data set [1], the Activity entry was “Non-Toxic”. The result in data set [2] was inactive.

Turning to `CONC(=O)CC[C@@H](NC(=O)[C@@H](NC(=O)CNC(=O)/C=C/c1ccc(O)c(OC)c1)C(C)C)C(=O)OC(C)(C)C`, in data set [1], the Activity result is on record as “Non-Toxic”. Moreover, in data set [2], the result was inactive.

For the compound `CCOC(=O)CC[C@@H](NC(=O)[C@@H](NC(=O)CNC(=O)/C=C/c1ccc(N)cc1)C(C)C)C(=O)OCC`, the Activity entry in data set [1] is on record as “Non-Toxic”. Besides, the result in data set [2] was inactive.

Regarding `CCOC(=O)CC[C@@H](NC(=O)[C@@H](NC(=O)CNC(=O)C1CC1c1ccc(F)c(F)c1)C(C)C)C(=O)OCC` (some centres undefined), the Activity entry in data set [1] is “Non-Toxic”. Further, the outcome in data set [2] was inactive.

With `COc1cc(/C=C/C(=O)NCC(=O)N[C@H](C(=O)N[C@H](CCC(=O)OC(C)(C)C)C(=O)N2CCCC2)C(C)C)ccc1O`, the Activity result in data set [1] was “Non-Toxic”. Moreover, the outcome in data set [2] was inactive.

Turning to `CCCCCCCCCCCCCCCCCC(=O)Oc1ccc(/C=C/C(=O)NCC(=O)N[C@H](C(=O)N[C@H](CCC(=O)OC2CCCC2)C(=O)OC2CCCC2)C(C)C)cc1OC`, the Activity result in data set [1] is reported as “Non-Toxic”. In data set [2], the outcome was inactive.

Take `COc1cc(/C=C/C(=O)NCC(=O)N[C@H](C(=O)N[C@H](CCC(=O)OC(C)(C)C)C(=O)N(C)OC)C(C)C)ccc1O`: the Activity entry in data set [1] was “Non-Toxic”. In addition, in data set [2], the result was inactive.

Turning to `COc1cc(/C=C/C(=O)NCC(=O)N[C@H](C(=O)N[C@H](CCC(=O)N(C)OC)C(=O)OC(C)(C)C)C(C)C)ccc1O`, in data set [1], the Activity entry is reported as “Non-Toxic”. Besides, the outcome in data set [2] was inactive.

On to `CCOC(=O)CC[C@@H](NC(=O)[C@@H](NC(=O)CNC(=O)[C@@H]1C[C@H]1c1ccc(F)c(F)c1)C(C)C)C(=O)OCC`, for which the Activity entry in data set [1] is “Non-Toxic”. Further, the outcome in data set [2] was inactive.

In the case of `CCOC(=O)CC[C@@H](NC(=O)[C@@H](NC(=O)CNC(=O)CCc1ccc(O)c(OC)c1)C(C)C)C(=O)OCC`, the Activity entry in data set [1] is “Non-Toxic”. Moreover, in data set [2], the result was inactive.

Turning to `CCOC(=O)CC[C@@H](NC(=O)[C@@H](NC(=O)CNC(=O)CCCc1ccc(O)c(OC)c1)C(C)C)C(=O)OCC`, the Activity result in data set [1] is “Non-Toxic”. In addition, the result in data set [2] was inactive.

Take `CCCCCCCCCCCCCCCCCC(=O)NCCCC[C@H](NC(=O)CC[C@@H](NC(=O)[C@@H](NC(=O)CNC(=O)/C=C/c1ccc(O)c(OC)c1)C(C)C)C(=O)OCC)C(=O)OC`: in data set [1], the Activity entry is “Non-Toxic”. Further, the outcome in data set [2] was inactive.

Consider `CCOC(=O)CC[C@@H](NC(=O)[C@@H](NC(=O)CNC(=O)/C=C/c1ccc([N+](=O)[O-])cc1)C(C)C)C(=O)OCC`, for which the Activity result in data set [1] is on record as “Non-Toxic”. For the same compound, the result in data set [2] was inactive.

Consider `CCCCCCCCCCCCCCCCCC(=O)Oc1ccc(/C=C/C(=O)NCC(=O)N[C@@H](COCc2ccccc2)C(=O)N[C@H](CCC(=O)OCC)C(=O)OCC)cc1OC`, for which the Activity entry in data set [1] was “Non-Toxic”. Moreover, the result in data set [2] was inactive.
